Laboratory results taken from PubChem BioAssay AID1943 (The Scripps Research Institute Molecular Screening Center, 2009).
Screen size: about 1,600 compounds; about 500 (31%) were called active. The list is a sample of the results. Unmarked numbers belong to inactive results.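 Rule for the calls: active = inhibition above the mean of all tested compounds plus 3 SD, cutoff set per campaign (cut at about 36% in these data); inactive = the rest.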

system: Hepatitis C virus NS3 helicase; test: blockers of HCV NS3 DNA unwinding – biochemical, Cy5 molecular beacon fluorescence, triplicate, confirmation (AID 1943); details: at 10.9 µM, hits give high values
Summary of the method: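 Material – hepatitis C virus NS3 helicase fragment · Medium – MOPS pH 6.5 buffer with additives · Compound – single nominal final dose of 10.9 µM, DMSO vehicle · Times – 0 and 60 min reads at 25 °C · Detection – Cy5 fluorescence · Read-out basis – % inhibition of unwinding · Benchmarks – DMSO and thioflavine S wells · Replication – triplicate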

SMILES	inhibition
CS(=O)(=O)c1ccc2c(c1)SC1=NC(=O)/C(=C/c3ccco3)C(=N)N12	22.5%
COc1ccc(NC(=O)CSc2ccc(-c3ccco3)nn2)c(OC)c1	-10.9%
Cc1ccc(C2=N/C(=C\c3ccc(OS(=O)(=O)c4ccc(C)cc4)cc3)C(=O)O2)cc1	27.4%
COc1ccccc1N1CCN(C(=O)CCS(=O)(=O)c2ccc3c(c2)NC(=O)C(C)S3)CC1 (centres undefined)	-19.2%
O=c1[nH]c(/C=C\c2cccc(C(F)(F)F)c2)nc(O)c1[N+](=O)[O-]	-7.2%
Cc1[nH]n(C(N)=S)c(=O)c1N=Nc1ccc(Cl)cc1Cl	10.9%
O=C(N/N=C/c1ccco1)c1csc2c1CCCC2	-9.79%
Cc1ccc(OCC(=O)c2cc(C)n(Cc3ccco3)c2C)c([N+](=O)[O-])n1	-9.23%
COc1cc(C2C(C(=O)c3ccco3)=C(O)C(=O)N2c2cc(C)on2)ccc1OCc1ccccc1 (centres undefined)	110% (active)
COc1ccccc1C1/C(=C(/O)c2ccc(OC(C)C)cc2)C(=O)C(=O)N1c1cc(C)on1 (centres undefined)	-6.81%
CCOC(=O)c1nnn(-c2nc(OC)nc(N(C)C)n2)c1-c1ccccc1	-9.79%
CCSc1nsc(NC(=O)Nc2cccc(C(C)=O)c2)n1	-4.64%
O=C(CCCN1C(=O)/C(=C\c2ccco2)SC1=S)Nc1cccc2ccccc12	73.3% (active)
Cc1ccccc1Nc1nnc(SCC(=O)c2cc3ccccc3o2)s1	-10.8%
COC(=O)COc1ccc2c(c1C)O/C(=C\c1ccco1)C2=O	-7.55%
CCOc1ccc(C(C(=O)NCCOC)N(CCOC)C(=O)CCC(=O)Nc2ccccn2)cc1 (centres undefined)	-12.9%
Cc1ccc(C)c(-n2c(SCC(=O)O)nc3sc4c(c3c2=O)CCCC4)c1	22.2%
CCN(CC)CCOc1ccc2c(c1)C(=NNC(=O)c1ccccn1)c1cc(OCCN(CC)CC)ccc1-2	37.9% (active)
CC(C)c1ccc(Nc2nnc(SCC(=O)c3nnc(-c4ccccc4)o3)s2)cc1	89.1% (active)
COc1ccc(/C=C/C(=O)c2cc(Br)ccc(=O)c2O)cc1	82.1% (active)
O=C1N/C(=C/c2cccn2-c2ccccc2)C(=O)N1c1cccc(Cl)c1	6.32%
CC(C)c1ccc(C2C(C(=O)c3ccco3)=C(O)C(=O)N2CC2CCCO2)cc1 (centres undefined)	-11.7%
COc1cccc(C(=O)CC(=O)C(=O)Nc2ccc([N+](=O)[O-])cc2C)c1	16.8%
CS/C(=C\C(=O)c1ccco1)Nc1ccccc1Cl	-6.86%
Cc1nn2c(c1-c1ccccc1)N=C(c1ccco1)CC2c1ccccc1 (centres undefined)	-12.4%

SMILES	inhibition
COCCNC(=O)Nc1ccc2nc(-c3ccco3)c(-c3ccco3)nc2c1	43.5% (active)
CCOC(=O)c1c(-c2ccccc2)oc2cc(Br)c(O)c(C=O)c12	36.3% (active)
Cc1occc1C(=O)N/N=C/c1ccc(-c2cccc([N+](=O)[O-])c2)o1	-10.4%
CN(C)c1ccc(N/C=C/C(=O)C(F)(F)F)cc1	2.03%
Cc1ccc(C(CC(=O)O)Nc2nc(N3CCCCC3)nc(N3CCCCC3)n2)cc1 (centres undefined)	79% (active)
CNS(=O)(=O)c1cccc(C(=O)NC2CCCc3ccccc32)c1 (centres undefined)	-10.8%
c1ccc(CSc2nnc(-c3ccco3)c(-c3ccco3)n2)cc1	67% (active)
Cc1cc(O)c(C(=O)/C=C/c2c(F)c(F)c(F)c(F)c2F)c(=O)o1	69.6% (active)
CSc1c(SCc2ccccc2)cnn(Cc2ccccc2)c1=O	-8.85%
O=C(CCl)NNc1cccc(Cl)n1	-2.17%
Cc1ccc(C(=O)O)cc1-c1ccc(/C=C2\SC(=O)N(CC(=O)Nc3ccc4c(c3)OCO4)C2=O)o1	63.1% (active)
CC(=O)C1=C(O)C(=O)N(c2ccc(Br)cc2)C1c1ccc([N+](=O)[O-])cc1 (centres undefined)	46.5% (active)
Fc1ccc(-c2ccc(-c3nn4c(-c5ccco5)nnc4s3)o2)cc1	12%
Cc1ccc(-c2nn(-c3ccccc3)cc2/C=C2\SC(=S)N(CCCCCC(=O)O)C2=O)o1	84.6% (active)
COc1ccc(/C=C(\NC(=O)c2ccc(OCC(C)C)cc2)C(=O)OCc2ccco2)cc1	11.2%
CCC1C/C(=C/c2cccs2)C(=O)/C(=C/c2cccs2)C1 (centres undefined)	-12.8%
COc1ccc(/C=C2\SC(=S)N(CCC(=O)Nc3cccc(C(=O)O)c3)C2=O)cc1OC	52.9% (active)
Cc1cccc(NC(=O)c2sc3nc4c(c(-c5ccco5)c3c2N)CCC4)c1	-20.1%
CCOC(=O)C1=C(O)/C(=C/c2cc(C)n(-c3ccccc3)c2C)N=C1C	-7.36%
CCOc1ccc(C2C3=C(CCCC3=O)N(CC(=O)O)C3=C2C(=O)CCC3)cc1	-13.6%
COc1ccc(OCC(=O)Nc2nnc(-c3ccco3)s2)cc1	-10.9%
COc1cc(/C=C2/C(=O)NN(c3cccc(Cl)c3)C2=O)cc(Br)c1O	57.7% (active)
S=C(NCCc1ccccc1)N1CCCCC1	-9.72%
O=C(c1cccc(-n2cccc2)c1)N1CCN(S(=O)(=O)c2ccc(F)cc2)CC1	-4.73%
Cc1ccc(/C=C/C(=O)Nc2ccc([N+](=O)[O-])c(NC(=O)/C=C/c3ccc(C)o3)c2)o1	62.1% (active)

SMILES	inhibition
Cc1ccc(S(=O)(=O)NCCC(c2ccccc2)c2ccccc2)cc1C(=O)O	55.2% (active)
O=C1C=CC(=O)N1c1ccc(N2CCCCC2)cc1	-18.6%
O=C1NN(c2ccccc2)C(=O)/C1=C/c1ccc(-c2cccc(C(=O)O)c2)o1	54.1% (active)
CC(=O)Oc1cccc(N2C(=O)CC(Nc3ccc(N4CCOCC4)cc3)C2=O)c1 (centres undefined)	-24.2%
Clc1ccccc1CSc1nnc(-c2ccco2)c(-c2ccco2)n1	72% (active)
COc1cccc(CNC(=O)c2nnn(CC(=O)Nc3cc(Cl)ccc3C)c2N)c1	3.98%
Cc1ccc(SC(CC(=O)c2ccc(C(C)(C)C)cc2)C(=O)O)cc1 (centres undefined)	74.6% (active)
O=c1nc2s/c(=C\c3ccco3)c(=O)n2nc1Cc1ccccc1	-17.8%
COc1cc(C2CC(=O)N3CN(Cc4ccccc4)CSC3=C2C#N)ccc1OCc1ccccc1 (centres undefined)	25%
N#C/C=C(/c1ccc(F)cc1)N1CCOCC1	-4.32%
Cc1ccc(S(=O)(=O)N/N=C\c2cc3c(cc2[N+](=O)[O-])OCO3)cc1	-12%
Cc1cc(C)c2nc(-c3ccco3)cc(C(=O)O)c2c1	79.1% (active)
NS(=O)(=O)c1ccc(-c2ccc(/C=C3\SC(=O)NC3=O)o2)cc1	-18.5%
COc1ccc(C)cc1-n1nnnc1SCC(=O)c1cc(C)n(Cc2ccco2)c1C	6.51%
O=c1c2c(-c3ccccc3)ccnc2[nH]n1-c1ccccc1	-13.5%
Brc1ccccc1C1Nc2cccc3cccc(c23)N1	-7.38%
CCOC(=O)c1ccccc1N1C(=O)C2Sc3[nH]c(=O)sc3C(/C=C/c3ccccc3)C2C1=O (centres undefined)	44.1% (active)
O=C(N/N=C/c1ccc([N+](=O)[O-])o1)c1cn(-c2ccccc2)nc1-c1ccc(F)cc1	-4.3%
CC1=NN(c2ccc(Cl)c(C(=O)O)c2)C(=O)/C1=C/c1ccc(-c2ccccc2[N+](=O)[O-])o1	73.3% (active)
CC(=O)Nc1ccc(Nc2c3ccccc3nc3ccccc23)cc1	2.42%
Nc1ccc2nc3c(=O)[nH]c(=S)[nH]c3nc2c1	2.58%
Cc1ccc(C2Nc3cccc4cccc(c34)N2)cc1	-28.1%
CC(Oc1ccccc1)C(=O)Nc1oc(-c2ccco2)c(-c2ccco2)c1C#N (centres undefined)	61.5% (active)
O=[N+]([O-])c1cc(Cl)cc(/C=N/NC(=S)Nc2cc(S(=O)(=O)N3CCOCC3)ccc2Cl)c1O	94.9% (active)
